# Reference: ChEMBL document CHEMBL3102820, “Developing bivalent ligands to target CUG triplet repeats, the causative agent of myotonic dystrophy type 1” (J Med Chem, 2013)
# Calls of active or inactive are those of the source. The calls are words filed in the database; no cut-off is given here.
# Legend:
# [1] = Binding affinity to 5'-TAMRA-labeled (CUG)6 RNA (unknown origin) by fluorescence titration assay
# Method in brief: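 Steady-state fluorescence titration. Ligand was titrated into 5'-TAMRA-(CUG)6 in 1X PBS, and the drop in TAMRA emission was followed. Normalized intensity was plotted against ligand concentration to give a binding isotherm, which was fitted for KD.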
# Nucleic Acid [2] = experiment: Binding affinity to (CUG)12 RNA (unknown origin) assessed as change in melting temperature at 1 equiv treated in aqueous solution by thermal denaturation assay; assay type: nucleic-acid assay; details: unidentified
# [3] = Inhibition of biotin-labeled (CUG)12 RNA (unknown origin)-MBNL1 interaction by SPR analysis
# Method in brief: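 SPR in 1X PBS with Tween-20 and excess competitor tRNA. Biotinylated (CUG)12 was immobilized on a streptavidin chip and pre-incubated with ligand at varied concentrations to steady-state RU over 150 s. Then 0.65 μM MBNL1 was injected with ligand at the same concentration. Maximum RU at 150 s was converted to % (CUG)12 bound, normalized to the no-ligand value, and fitted for apparent IC50.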
# Nucleic Acid [4] = experiment: Binding affinity to (CUG)12 RNA (unknown origin) assessed as change in melting temperature at 1 equiv treated in 5% DMSO by thermal denaturation assay; assay type: nucleic-acid assay
# Nucleic Acid [5] = experiment: Binding affinity to (CUG)12 RNA (unknown origin) assessed as change in melting temperature by thermal denaturation assay; assay type: nucleic-acid assay
# [6] = Drug uptake in nucleus of human HeLa cells expressing (CUG)960 RNA at 35 uM after 36 hrs by confocal microscopic analysis; assay type: ADME, cell-based
# Method in brief: (§1)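 HeLa cells, about 120,000 per well on coverslips, were transfected after 1 day with 500 ng DMPK-CTG960 plasmid (CTG0 plasmid for control cells). Ligand was given at 20, 35 or 50 μM for 36 h. Cells were then fixed and foci stained by FISH with Cy3-(CAG)10, with TO-PRO-3 nuclear stain. Confocal excitation was 405 nm (acridine ligand uptake), 555 nm (Cy3) and 639 nm (TO-PRO-3). Over 100 cells were scored for foci; two-tailed Student t test.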
# [7] = Cytotoxicity against human HeLa cells assessed as cytotoxicity up to 75 uM after 24 hrs by sulforhodamine B assay
# HeLa [8] = experiment: Binding affinity to (CUG)960 RNA (unknown origin) expressed in human HeLa cells assessed as foci dispersion at 20 to 50 uM after 36 hrs by confocal microscopic analysis; assay type: cell-based; method in brief: as §1
# HeLa [9] = experiment: Drug uptake in human HeLa cells expressing (CUG)960 RNA at 35 uM after 36 hrs by confocal microscopic analysis; assay type: ADME, cell-based; method in brief: as §1
# [10] = Inhibition of (CUG)12 RNA (unknown origin)-MBNL1 interaction after 10 to 15 mins
# [11] = Drug uptake in human HeLa cell nuclear membrane expressing (CUG)960 RNA coexpressing GFP-tagged MBNL1 at 50 uM after 3 to 10 hrs by live cell microscopic analysis; assay type: ADME, cell membranes
# Method in brief: (§2)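 HeLa cells co-transfected with DMPK-CTG960 and GFP-MBNL1 plasmids were grown on a gridded dish so each cell could be relocated by DIC. Ligand was added to 50 μM final. Time-lapse confocal images of GFP-MBNL1 foci and acridine fluorescence were taken before addition and at 3, 6 and 10 h. At 10 h, Z-stacks of 1 μm slices through the whole cell were taken. Untreated cells were imaged the same way.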
# HeLa [12] = experiment: Binding affinity to (CUG)960 RNA (unknown origin) expressed in human HeLa cells coexpressing GFP-tagged MBNL1 assessed as MBNL1 foci dispersion throughout nucleus at 50 uM after 3 to 10 hrs by live cell microscopic analysis; assay type: cell-based; method in brief: as §2
# [13] = Drug uptake in human HeLa cell membrane expressing (CUG)960 RNA coexpressing GFP-tagged MBNL1 at 50 uM after 3 to 10 hrs by live cell microscopic analysis; assay type: ADME, cell-based; method in brief: as §2
# HeLa [14] = experiment: Binding affinity to (CUG)960 RNA (unknown origin) expressed in human HeLa cells coexpressing GFP-tagged MBNL1 assessed as MBNL1 foci dispersion throughout nucleus at Z-plane of cells at 50 uM after 10 hrs by live cell microscopic analysis; assay type: cell-based; details: unidentified; method in brief: as §2
Structure (SMILES),Kd [1],IC50 [3],Drug uptake [6],Drug uptake (HeLa [9]),Activity (HeLa [8]),also measured
Nc1nc(N)nc(NCCCCNc2c3ccccc3nc3ccc(C(=O)NCCOCCOCCNC(=O)c4ccc5nc6ccccc6c(NCCCCNc6nc(N)nc(N)n6)c5c4)cc23)n1,23 µM,18 µM,–,–,–,ΔTm (Nucleic Acid [4]): 2.7 °C
Nc1nc(N)nc(NCCCCNc2c3ccccc3nc3ccc(C(=O)NCCCOCCOCCOCCCNC(=O)c4ccc5nc6ccccc6c(NCCCCNc6nc(N)nc(N)n6)c5c4)cc23)n1,75 µM,28 µM,–,–,–,–
Nc1nc(N)nc(NCCCCNc2c3ccccc3nc3ccc(C(=O)NCCOCCOCCOCCOCCOCCNC(=O)c4ccc5nc6ccccc6c(NCCCCNc6nc(N)nc(N)n6)c5c4)cc23)n1,–,43 µM,–,–,–,–
Nc1nc(N)nc(NCCCCNc2c3ccccc3nc3c(C(=O)NCCOCCOCCOCCOCCOCCNC(=O)c4cccc5c(NCCCCNc6nc(N)nc(N)n6)c6ccccc6nc45)cccc23)n1,–,37 µM,–,–,–,ΔTm (Nucleic Acid [4]): 1.8 °C
CNC(=O)c1ccc2nc3ccccc3c(NCCCCNc3nc(N)nc(N)n3)c2c1,66 µM,293 µM,Not Active,Not Active,inactive,ΔTm (Nucleic Acid [4]): 1.8 °C; cytotoxicity at 24 h [7]: < 20%
COc1ccc2nc3cc(Cl)ccc3c(NCCCCNc3nc(N)nc(N)n3)c2c1,–,–,–,–,–,IC50 [10]: 46 µM
Nc1nc(N)nc(NCCCCNc2c3ccccc3nc3ccc(C(=O)NCCCNCCCCCCCCNCCCNC(=O)c4ccc5nc6ccccc6c(NCCCCNc6nc(N)nc(N)n6)c5c4)cc23)n1,–,–,Active,Active,inactive,–

# More lines, main results first:
Kd [1],IC50 [3],Drug uptake [6],Drug uptake (HeLa [9]),Structure (SMILES),Activity (HeLa [8]),also measured
3.8 µM,6 µM,–,–,Nc1nc(N)nc(NCCCCNc2c3ccccc3nc3c(C(=O)NCCNCCNCCNCCNC(=O)c4cccc5c(NCCCCNc6nc(N)nc(N)n6)c6ccccc6nc45)cccc23)n1,–,ΔTm (Nucleic Acid [2]): 9.6 °C
–,15 µM,–,–,CC(=O)NCCCNCCCNCCCNC(=O)c1cccc2c(NCCCCNc3nc(N)nc(N)n3)c3ccccc3nc12,–,ΔTm (Nucleic Acid [5]): 2.5 °C
0.32 µM,1.1 µM,Active,Active,Nc1nc(N)nc(NCCCCNc2c3ccccc3nc3c(C(=O)NCCCNCCCNCCCNC(=O)c4cccc5c(NCCCCNc6nc(N)nc(N)n6)c6ccccc6nc45)cccc23)n1,Active,Drug uptake [11]: Active; Activity (HeLa [12]): Active; ΔTm (Nucleic Acid [2]): 9.3 °C; Drug uptake [13]: Active; cytotoxicity at 24 h [7]: < 20%; Activity (HeLa [14]): Active
4.8 µM,5 µM,Not Active,Not Active,Nc1nc(N)nc(NCCCCNc2c3ccccc3nc3c(C(=O)NCCNCCNCCNC(=O)c4cccc5c(NCCCCNc6nc(N)nc(N)n6)c6ccccc6nc45)cccc23)n1,inactive,ΔTm (Nucleic Acid [2]): 8.4 °C
